Data on one molecule can be found in ChEMBL document CHEMBL5678802, “Small-molecule p21-activated kinase inhibitor PF-3758309 is a potent inhibitor of oncogenic signaling and tumor growth” (Proc Natl Acad Sci U S A, 2010).

One assay has as its system BXPC-3. Nature of the assay: Antiproliferative activity against human BXPC-3 cells assessed as inhibition of cell proliferation incubated for 3 days by CellTiter-Glo Luminescent Cell Viability Assay. Conditions: BXPC-3, 72 h. The assay is classed as functional, cell-based. In short, it runs like this: (§1)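 Cancer cell lines seeded in 384-well plates on day 1; compound added on day 2 and left for 3 days. On day 5 all medium was aspirated, and viable cells were quantified by CellTiter-Glo luminescence, which measures cellular ATP. Dose-dependent effects on proliferation were determined.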
On the technique in general: ATP-based viability assays read luminescence as a measure of living cells.

Another assay concerns Panc 04.03. Nature of the assay: Antiproliferative activity against human Panc 04.03 cells assessed as inhibition of cell proliferation incubated for 3 days by CellTiter-Glo Luminescent Cell Viability Assay. The class given is functional, cell-based. Conditions: Panc 04.03, 72 h. Summed up:
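Cells of each line were plated in 384-well plates on day 1 and exposed to compound from day 2 for 3 days. On day 5 all medium was aspirated. Viable cell number was read by CellTiter-Glo luminescence, which quantifies cellular ATP.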

Another assay deals with Hs 766. Briefly: Antiproliferative activity against human Hs766T cells assessed as inhibition of cell proliferation incubated for 3 days by CellTiter-Glo Luminescent Cell Viability Assay. The assay is classed as functional, cell-based. Conditions: Hs 766, 72 h. Summed up:
as §1

A further assay concerns HPAF-II. Nature of the assay: Antiproliferative activity against human HPAF-II cells assessed as inhibition of cell proliferation incubated for 3 days by CellTiter-Glo Luminescent Cell Viability Assay. The assay is classed as functional, cell-based. Conditions: 72 h. Summed up:
as §1

Another assay concerns CAPAN-1. Nature of the assay: Antiproliferative activity against human CAPAN-1 cells assessed as inhibition of cell proliferation incubated for 3 days by CellTiter-Glo Luminescent Cell Viability Assay. Conditions: CAPAN-1, 72 h. The assay is classed as functional, cell-based. Summed up:
as §1

The subject of another assay is CFPAC-1. Nature of the assay: Antiproliferative activity against human CFPAC-1 cells assessed as inhibition of cell proliferation incubated for 3 days by CellTiter-Glo Luminescent Cell Viability Assay. The assay is classed as functional, cell-based. Conditions: CFPAC-1, 72 h. In short, it runs like this: as §1
For another assay, the system named is COLO 205. Briefly: Inhibition of anchorage independent cell growth in human COLO 205 cells incubated for 6 days by Alamar blue reagent based fluorescence plate reader analysis. The assay is classed as functional. Conditions: COLO 205, 144 h. Summed up: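 Soft-agar colony formation: bottom layer 0.5% agar (2× DMEM with 1% agarose, 1:1), top layer 0.35% agar holding 4,000 cells; layers set 20–30 min at room temperature, then 1× DMEM containing compound added on top. Incubated 6 days; Alamar blue added and fluorescence read at 540 nm.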
Background: Resazurin is reduced to fluorescent resorufin, in cell work by metabolically active cells.

For another assay, the system named is BT-474. Nature of the assay: Antiproliferative activity against human BT-474 cells assessed as inhibition of cell proliferation incubated for 3 days by CellTiter-Glo Luminescent Cell Viability Assay. Conditions: BT-474, 72 h. The class given is functional, cell-based. Summed up:
as §1

For assay [1], the target named is Tyrosine-protein kinase Fyn (Homo sapiens, UniProt P06241). Nature of the assay: Inhibition of human FYN in presence of ATP relative to control. Conditions: concentration not given here.
Chain of Tyrosine-protein kinase Fyn (P06241 2-537 limits assumed): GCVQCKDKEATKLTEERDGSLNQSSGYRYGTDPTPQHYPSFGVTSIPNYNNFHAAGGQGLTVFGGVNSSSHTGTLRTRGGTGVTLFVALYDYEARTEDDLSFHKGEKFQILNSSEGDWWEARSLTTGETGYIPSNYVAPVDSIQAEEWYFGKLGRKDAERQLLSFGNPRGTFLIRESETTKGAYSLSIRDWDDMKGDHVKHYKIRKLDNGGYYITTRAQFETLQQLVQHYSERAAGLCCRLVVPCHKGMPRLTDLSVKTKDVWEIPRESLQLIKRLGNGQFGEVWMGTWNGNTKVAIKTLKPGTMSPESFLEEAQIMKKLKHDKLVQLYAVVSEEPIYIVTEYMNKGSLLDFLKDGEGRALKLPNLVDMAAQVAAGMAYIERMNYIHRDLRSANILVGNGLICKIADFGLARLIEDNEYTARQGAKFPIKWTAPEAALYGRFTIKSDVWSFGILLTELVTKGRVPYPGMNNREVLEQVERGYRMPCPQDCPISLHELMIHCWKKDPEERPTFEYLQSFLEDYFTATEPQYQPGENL
In assay [2] the target is Ribosomal protein S6 kinase alpha-3 (Homo sapiens, UniProt P51812). Briefly: Inhibition of human RSK2 assessed as inhibition constant in presence of ATP.
Chain of Ribosomal protein S6 kinase alpha-3 (P51812 whole entry): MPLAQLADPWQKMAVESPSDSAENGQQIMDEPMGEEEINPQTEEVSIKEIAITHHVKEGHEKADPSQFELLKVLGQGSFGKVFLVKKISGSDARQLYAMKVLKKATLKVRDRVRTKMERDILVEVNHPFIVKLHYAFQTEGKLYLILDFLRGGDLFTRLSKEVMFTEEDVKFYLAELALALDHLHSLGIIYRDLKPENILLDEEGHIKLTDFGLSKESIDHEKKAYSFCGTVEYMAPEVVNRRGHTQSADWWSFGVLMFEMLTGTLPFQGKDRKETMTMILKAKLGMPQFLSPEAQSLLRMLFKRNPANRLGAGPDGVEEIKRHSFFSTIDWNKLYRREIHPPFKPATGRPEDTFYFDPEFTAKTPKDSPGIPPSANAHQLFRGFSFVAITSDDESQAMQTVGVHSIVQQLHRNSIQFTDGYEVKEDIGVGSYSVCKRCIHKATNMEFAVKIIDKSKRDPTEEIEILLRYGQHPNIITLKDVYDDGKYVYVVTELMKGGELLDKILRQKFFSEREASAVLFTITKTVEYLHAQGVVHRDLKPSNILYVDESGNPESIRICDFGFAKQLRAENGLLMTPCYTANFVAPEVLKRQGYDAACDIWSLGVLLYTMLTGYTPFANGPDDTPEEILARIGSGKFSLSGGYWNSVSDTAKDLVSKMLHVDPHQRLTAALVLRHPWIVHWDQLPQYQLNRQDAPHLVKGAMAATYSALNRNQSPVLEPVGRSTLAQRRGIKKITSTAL
Assay [3] concerns the target Proto-oncogene tyrosine-protein kinase Src (Homo sapiens, UniProt P12931). Briefly: Inhibition of human SRC assessed as inhibition constant in presence of ATP.
For assay [4], the target named is Protein kinase C beta type (Homo sapiens, UniProt P05771). Briefly: Inhibition of human PKCbeta1 assessed as inhibition constant in presence of ATP.
Chain of Protein kinase C beta type (P05771 whole entry): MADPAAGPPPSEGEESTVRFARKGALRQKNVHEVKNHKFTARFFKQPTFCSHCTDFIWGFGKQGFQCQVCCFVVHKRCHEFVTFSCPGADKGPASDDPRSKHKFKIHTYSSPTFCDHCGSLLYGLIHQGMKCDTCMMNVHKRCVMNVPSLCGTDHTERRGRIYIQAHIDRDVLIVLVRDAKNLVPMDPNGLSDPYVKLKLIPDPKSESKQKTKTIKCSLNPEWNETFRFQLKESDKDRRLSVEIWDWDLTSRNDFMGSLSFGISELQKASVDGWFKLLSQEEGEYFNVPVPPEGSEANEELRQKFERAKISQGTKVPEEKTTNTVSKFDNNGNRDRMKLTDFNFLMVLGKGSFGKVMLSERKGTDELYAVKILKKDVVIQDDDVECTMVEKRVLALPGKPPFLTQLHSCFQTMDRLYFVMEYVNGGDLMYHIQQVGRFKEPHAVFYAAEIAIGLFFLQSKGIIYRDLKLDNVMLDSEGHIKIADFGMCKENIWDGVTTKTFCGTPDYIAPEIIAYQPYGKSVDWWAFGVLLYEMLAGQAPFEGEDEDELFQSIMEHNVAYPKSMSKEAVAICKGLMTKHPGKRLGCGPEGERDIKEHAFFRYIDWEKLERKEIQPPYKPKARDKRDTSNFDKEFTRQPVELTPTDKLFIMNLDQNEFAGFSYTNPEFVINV
Assay [5] deals with T1, Serine/threonine-protein kinase D1 (Homo sapiens, UniProt Q15139).
T1 sequence (Q15139 whole entry): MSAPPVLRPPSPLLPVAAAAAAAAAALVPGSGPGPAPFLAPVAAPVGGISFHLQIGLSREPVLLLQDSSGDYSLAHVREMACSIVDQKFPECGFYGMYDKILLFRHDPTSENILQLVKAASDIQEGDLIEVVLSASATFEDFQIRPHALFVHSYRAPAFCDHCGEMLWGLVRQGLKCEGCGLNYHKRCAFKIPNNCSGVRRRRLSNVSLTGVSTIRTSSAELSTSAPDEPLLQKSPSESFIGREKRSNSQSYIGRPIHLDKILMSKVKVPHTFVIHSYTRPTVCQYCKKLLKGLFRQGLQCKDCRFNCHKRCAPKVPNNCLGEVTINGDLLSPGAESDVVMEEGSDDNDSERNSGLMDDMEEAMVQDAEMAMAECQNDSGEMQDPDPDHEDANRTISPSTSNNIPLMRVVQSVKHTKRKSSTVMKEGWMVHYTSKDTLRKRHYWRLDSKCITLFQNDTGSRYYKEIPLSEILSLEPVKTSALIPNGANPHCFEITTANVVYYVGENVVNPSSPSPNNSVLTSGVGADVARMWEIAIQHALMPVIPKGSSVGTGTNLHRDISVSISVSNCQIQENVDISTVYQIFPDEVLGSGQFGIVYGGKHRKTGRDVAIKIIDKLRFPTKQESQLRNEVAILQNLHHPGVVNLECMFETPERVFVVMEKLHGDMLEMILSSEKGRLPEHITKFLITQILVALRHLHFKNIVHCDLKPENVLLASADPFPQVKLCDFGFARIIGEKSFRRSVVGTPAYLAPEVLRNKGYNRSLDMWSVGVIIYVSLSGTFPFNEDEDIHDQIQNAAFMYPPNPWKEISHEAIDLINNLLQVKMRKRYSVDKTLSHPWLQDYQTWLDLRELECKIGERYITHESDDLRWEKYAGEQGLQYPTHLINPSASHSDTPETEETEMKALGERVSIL
Nature of the assay: Inhibition of human PKCmu in presence of ATP by cellular assay.

Assay [6] deals with Protein kinase C gamma type (Homo sapiens, UniProt P05129). Nature of the assay: Inhibition of human PKCgamma in presence of ATP by cellular assay.
A further assay has as its system M24met. Briefly: Antitumor activity against human M24met cells xenografted in nude mouse assessed as tumor growth inhibition at 7.5 mg/kg, po administered once daily for 9 to 18 days relative to control. Conditions: time 9-18 day, read-out: TGI. The assay is classed as functional.
Assay [7] can be described thus: In vivo inhibition of PAK4 in nude mouse xenografted with human HCT-116 cells assessed as reduction in phosphorylated GEF-H1 level at 1.1 to 3.3 mg/kg, sc administered for 6 days by ELISA relative to control. The assay is classed as functional. On the set-up: scale not given: the % may be the effect or the level left. Conditions: dose 1.1-3.3 mg/kg, time 6 day. (In general: In xenograft studies the graft and the host belong to different species.)

In assay [8] the test system is HCT-116. Briefly: Antitumor activity against human HCT-116 cells xenografted in nude mouse assessed as increase in caspase 3 activation at 15 to 25 mg/kg, po administered twice daily for 6 days by immunohistochemical analysis. The class given is functional, organism-based. Conditions: dose 15-25 mg/kg, time 6.0 day. In short, it runs like this: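 HCT116 cells (2 × 10^6 in 0.15 mL 1:1 Matrigel:PBS) were implanted s.c. in nude mice. At 300–350 mm3, mice were randomized into groups of five and dosed orally twice daily with vehicle, 15 or 25 mg/kg. Tumors were harvested on days 2, 3 and 6, paraformaldehyde-fixed and IHC-stained for caspase 3 (1:200). Three serial sections were scored 0–4 (0 = <2% to 4 = >7% positive cells).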

In assay [9] the test system is HCT-116. Nature of the assay: Antitumor activity against human HCT-116 cells xenografted in nude mouse assessed as reduction in BAD phosphorylation at S112 residue at 15 to 150 mg/kg/day administered via pump for 18 hrs by Reverse-Phase protein array analysis. The assay is classed as functional, organism-based. Conditions: dose 15-150 mg/kg/day.

The structures appear in SMILES notation. Calls of active or inactive are those of the source. No cut-off for these calls is given here.

Chain of Proto-oncogene tyrosine-protein kinase Src (P12931 2-536 limits assumed): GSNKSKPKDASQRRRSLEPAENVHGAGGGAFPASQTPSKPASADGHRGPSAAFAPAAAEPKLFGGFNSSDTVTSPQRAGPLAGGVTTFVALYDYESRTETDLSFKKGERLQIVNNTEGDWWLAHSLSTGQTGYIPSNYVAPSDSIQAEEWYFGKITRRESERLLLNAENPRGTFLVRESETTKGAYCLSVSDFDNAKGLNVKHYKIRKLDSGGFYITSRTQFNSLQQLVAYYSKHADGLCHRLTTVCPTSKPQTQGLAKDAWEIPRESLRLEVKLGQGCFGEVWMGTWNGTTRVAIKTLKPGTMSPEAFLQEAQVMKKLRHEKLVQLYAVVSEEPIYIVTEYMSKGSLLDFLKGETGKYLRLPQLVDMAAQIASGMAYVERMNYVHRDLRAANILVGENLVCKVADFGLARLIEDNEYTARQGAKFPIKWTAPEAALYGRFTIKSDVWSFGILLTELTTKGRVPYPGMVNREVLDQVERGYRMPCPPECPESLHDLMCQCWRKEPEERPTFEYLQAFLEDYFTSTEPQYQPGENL

As for `Cc1nc(Nc2n[nH]c3c2CN(C(=O)N[C@H](CN(C)C)c2ccccc2)C3(C)C)c2sccc2n1` [PF-03758309], the IC50 – broadly, the concentration needed to halve the response being measured – was found to be 39 nM with BXPC-3; 347 nM with Panc 04.03; 416 nM with Hs 766; 517 nM with HPAF-II; 1100 nM in the assay on CAPAN-1; 1320 nM with CFPAC-1. For the same molecule, the concentration for half-maximal inhibition (IC50) came out at 140 nM in the assay on COLO 205, 1.8 nM with BT-474, 2830 nM in assay [5] and 4.74 µM in assay [6]. Further, the inhibition (usually the drop in the measured response relative to a control, in per cent) in [1] was 95%. For the same molecule, the figures for the Ki in assay [2], in assay [3] and in [4] were 5 nM, 32 nM and 185 nM, respectively. Also, the inhibition in vivo at 7.5 mg/kg in the assay with M24met was found to be 49%. Besides, the Activity in assay [7] turned out to be 54%. The outcome in the assay with HCT-116 [8] and in the assay on HCT-116 [9] was Active.
